Measured values as given in ChEMBL document CHEMBL3425427, “Pyrido[4,3-e][1,2,4]triazolo[4,3-a]pyrazines as Selective, Brain Penetrant Phosphodiesterase 2 (PDE2) Inhibitors” (ACS Med Chem Lett, 2015).
In brackets after ≈: the same amount, converted by molar mass. Values belong to the compound of their own block, whether it stands above or below them. Activity calls are given as the source filed them. The calls are words filed in the database; no cut-off is given here.

Columns and labels:
[1] = Drug metabolism in rat liver microsomes at 1 uM incubated for 15 mins at 37 degC; type: ADME; settings: read-out: Drug metabolism
In short: (§1)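 Compound at 1 μM incubated 15 min at 37 °C with human or rat liver microsomes; read-out is percent metabolized.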

[2] = biological target: T1, cAMP and cAMP-inhibited cGMP 3',5'-cyclic phosphodiesterase 10A (Rattus norvegicus, UniProt Q9QYJ6); assay: Inhibition of 6-His-tagged rat recombinant PDE10A expressed in Sf9 cells using [3H]cAMP incubated for 60 mins by scintillation proximity assay
T1 sequence (Q9QYJ6 whole entry): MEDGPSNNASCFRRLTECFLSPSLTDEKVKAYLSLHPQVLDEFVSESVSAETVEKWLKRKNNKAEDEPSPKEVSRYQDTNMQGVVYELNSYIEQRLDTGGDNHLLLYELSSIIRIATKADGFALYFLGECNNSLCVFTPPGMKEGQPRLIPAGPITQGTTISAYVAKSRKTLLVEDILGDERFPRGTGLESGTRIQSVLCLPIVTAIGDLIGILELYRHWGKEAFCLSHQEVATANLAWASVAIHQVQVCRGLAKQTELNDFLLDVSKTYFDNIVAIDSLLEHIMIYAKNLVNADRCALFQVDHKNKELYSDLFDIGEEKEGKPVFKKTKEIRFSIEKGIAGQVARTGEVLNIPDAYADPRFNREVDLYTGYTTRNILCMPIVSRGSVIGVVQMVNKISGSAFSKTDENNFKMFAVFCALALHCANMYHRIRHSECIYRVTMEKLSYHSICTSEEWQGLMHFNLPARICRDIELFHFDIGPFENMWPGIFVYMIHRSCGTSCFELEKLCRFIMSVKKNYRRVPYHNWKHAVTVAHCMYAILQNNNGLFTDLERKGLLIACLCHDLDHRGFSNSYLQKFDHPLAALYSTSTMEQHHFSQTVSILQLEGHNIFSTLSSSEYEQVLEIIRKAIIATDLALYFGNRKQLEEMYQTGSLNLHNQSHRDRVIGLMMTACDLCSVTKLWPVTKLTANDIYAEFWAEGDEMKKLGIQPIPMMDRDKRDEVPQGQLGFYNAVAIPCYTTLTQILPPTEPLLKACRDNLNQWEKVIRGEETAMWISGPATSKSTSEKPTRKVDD

[3] = Drug metabolism in human liver microsomes at 1 uM incubated for 15 mins at 37 degC; type: ADME; settings: read-out: Drug metabolism; in short: as §1
[4] = Ratio of drug level in brain to plasma of Sprague-Dawley rat at 10 mg/kg, sc after 1 hr; type: ADME, organism-based; set-up: dose 10 mg/kg, route subcutaneous; settings: read-out: BPR
In short: (§2)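 Fed male Sprague-Dawley rats, n = 2 per time point, given 10 mg/kg s.c. in 20% HPβCD at pH 3.5−4. Brain and plasma levels taken 1 h after dosing; brain-to-plasma ratio computed from these.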

[5] = Drug level in Sprague-Dawley rat brain homogenates at 10 mg/kg, sc after 1 hr; type: ADME, organism-based; set-up: dose 10 mg/kg, route subcutaneous; settings: read-out: Drug uptake; in short: as §2
[6] = Unbound fraction in Sprague-Dawley rat brain homogenates at 10 mg/kg, sc after 5 hrs at 37 degC by rapid equilibrium dialysis; type: ADME, organism-based; set-up: dose 10 mg/kg, route subcutaneous; settings: brain homogenate
In short: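 Unbound fraction measured in rat brain homogenate by rapid equilibrium dialysis, 5 h incubation at 37 °C.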

Rattus norvegicus [7] = assay: In vivo PDE2 occupancy in Wistar rat assessed as inhibition of specific binding of [3H]-4-((1-(5-butoxypyridin-3-yl)-4-methyl-[1,2,4]triazolo[4,3-a]quinoxalin-8-yl)methyl)morpholine radiotracer up to 10 mg/kg, po and pre-treated with 2.5 mg/kg, sc PDE10 inhibitor MP10; type: functional, organism-based
Rattus norvegicus [8] = assay: In vivo PDE2 occupancy in Wistar rat assessed as inhibition of specific binding of [3H]-4-((1-(5-butoxypyridin-3-yl)-4-methyl-[1,2,4]triazolo[4,3-a]quinoxalin-8-yl)methyl)morpholine radiotracer and pre-treated with 2.5 mg/kg, sc PDE10 inhibitor MP10; type: functional; settings: route subcutaneous
[9] = biological target: High affinity cGMP-specific 3',5'-cyclic phosphodiesterase 9A (Homo sapiens, UniProt O76083); assay: Inhibition of 6-His-tagged human recombinant PDE9A1 expressed in Sf9 cells by scintillation proximity assay
[10] = Half life in Sprague-Dawley rat at 2.5 mg/kg, iv; type: ADME, organism-based; set-up: dose 2.5 mg/kg, route intravenous; settings: in vivo
In short: (§3)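 Male Sprague-Dawley rats, fed; n = 3 per time point. Dosed 2.5 mg/kg i.v. or 10 mg/kg p.o.; plasma PK parameters derived from both routes.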

[11] = AUC (0 to infinity) in Sprague-Dawley rat at 10 mg/kg, po; type: ADME, organism-based; set-up: time infinity, dose 10 mg/kg, route oral; settings: plasma
[12] = Tmax in Sprague-Dawley rat at 10 mg/kg, po; type: ADME, organism-based; set-up: dose 10 mg/kg, route oral; settings: in vivo; in short: as §3
CYP2D6 = CYP2D6 (Homo sapiens, UniProt P10635); assay: Inhibition of CYP2D6 (unknown origin) at 5 uM; type: ADME
[13] = Dissociation constant, pKa of the compound at 25 degC by potentiometric titration method; type: physicochemical
[14] = Kinetic solubility in pH 7.4 buffer incubated for 4 hrs; type: physicochemical; settings: read-out: Kinetic_solubility
[15] = Dissociation constant, pKa of the compound; type: physicochemical
[16] = Solubility in pH 3.9 buffer with 20% HPbetaCD; type: physicochemical
Salmonella typhimurium = assay: Genotoxicity in Salmonella typhimurium at 125 ug/ml by AMES-2 test; type: toxicity, organism-based; settings: salmonella enterica subsp. enterica serovar typhimurium
In short: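 Colorimetric AMESII bacterial mutagenicity kit, adapted; compound tested at 125 μg/mL.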

[17] = Volume of distribution at steady state in Sprague-Dawley rat at 2.5 mg/kg, iv; type: ADME, organism-based; set-up: dose 2.5 mg/kg, route intravenous; settings: in vivo, read-out: Vdss; in short: as §3
[18] = biological target: 3',5'-cyclic-AMP phosphodiesterase 4D (Homo sapiens, UniProt Q08499); assay: Inhibition of 6-His-tagged human recombinant PDE4D3 expressed in Sf9 cells by scintillation proximity assay
[19] = Clearance in Sprague-Dawley rat at 2.5 mg/kg, iv; type: ADME, organism-based; set-up: dose 2.5 mg/kg, route intravenous; settings: in vivo; in short: as §3
[20] = Cmax in Sprague-Dawley rat at 10 mg/kg, po; type: ADME, organism-based; set-up: dose 10 mg/kg, route oral; settings: in vivo; in short: as §3
[21] = Half life in Sprague-Dawley rat at 10 mg/kg, po; type: ADME, organism-based; set-up: dose 10 mg/kg, route oral; settings: in vivo; in short: as §3
[22] = biological target: High affinity 3',5'-cyclic-AMP phosphodiesterase 7A (Homo sapiens, UniProt Q13946); assay: Inhibition of 6-His-tagged human recombinant PDE7A1 expressed in Sf9 cells by scintillation proximity assay
[23] = Apparent volume of distribution in Sprague-Dawley rat at 2.5 mg/kg, iv; type: ADME, organism-based; set-up: dose 2.5 mg/kg, route intravenous; settings: in vivo, read-out: Vz; in short: as §3
CYP3A4 = CYP3A4 (Homo sapiens, UniProt P08684); assay: Inhibition of CYP3A4 (unknown origin) at 5 uM; type: ADME
[24] = biological target: Dual 3',5'-cyclic-AMP and -GMP phosphodiesterase 11A (Homo sapiens, UniProt Q9HCR9); assay: Inhibition of full length human PDE11A4 expressed in HEK cells by scintillation proximity assay; set-up: species or system HEK293
[25] = biological target: Dual specificity calcium/calmodulin-dependent 3',5'-cyclic nucleotide phosphodiesterase 1A (Homo sapiens, UniProt P54750); assay: Inhibition of human PDE1A by scintillation proximity assay
[26] = Initial plasma concentration in Sprague-Dawley rat at 2.5 mg/kg, iv; type: ADME, organism-based; set-up: dose 2.5 mg/kg, route intravenous; in short: as §3
[27] = Drug formulatability in 20% HPbetaCD at pH >3.5 buffer; type: physicochemical; settings: 20% HPbetaCD in buffer at pH >3.5; read-out: Activity
CYP2C9 = CYP2C9 (Homo sapiens, UniProt P11712); assay: Inhibition of CYP2C9 (unknown origin) at 5 uM; type: ADME
[28] = AUC (0 to infinity) in Sprague-Dawley rat at 2.5 mg/kg, iv; type: ADME, organism-based; set-up: dose 2.5 mg/kg, route intravenous, time infinity; settings: plasma
Rattus norvegicus [29] = assay: In vivo PDE2 occupancy in Wistar rat assessed as inhibition of specific binding of [3H]-4-((1-(5-butoxypyridin-3-yl)-4-methyl-[1,2,4]triazolo[4,3-a]quinoxalin-8-yl)methyl)morpholine radiotracer and pre-treated with 2.5 mg/kg, sc PDE10 inhibitor MP10
Phosphodiesterase 6 = assay: Inhibition of human PDE6AB by scintillation proximity assay; type: protein assay
CYP1A2 = biological target: T2, CYP1A2 (Homo sapiens, UniProt P05177); assay: Inhibition of CYP1A2 (unknown origin) at 5 uM; type: ADME
T2 sequence (P05177 whole entry): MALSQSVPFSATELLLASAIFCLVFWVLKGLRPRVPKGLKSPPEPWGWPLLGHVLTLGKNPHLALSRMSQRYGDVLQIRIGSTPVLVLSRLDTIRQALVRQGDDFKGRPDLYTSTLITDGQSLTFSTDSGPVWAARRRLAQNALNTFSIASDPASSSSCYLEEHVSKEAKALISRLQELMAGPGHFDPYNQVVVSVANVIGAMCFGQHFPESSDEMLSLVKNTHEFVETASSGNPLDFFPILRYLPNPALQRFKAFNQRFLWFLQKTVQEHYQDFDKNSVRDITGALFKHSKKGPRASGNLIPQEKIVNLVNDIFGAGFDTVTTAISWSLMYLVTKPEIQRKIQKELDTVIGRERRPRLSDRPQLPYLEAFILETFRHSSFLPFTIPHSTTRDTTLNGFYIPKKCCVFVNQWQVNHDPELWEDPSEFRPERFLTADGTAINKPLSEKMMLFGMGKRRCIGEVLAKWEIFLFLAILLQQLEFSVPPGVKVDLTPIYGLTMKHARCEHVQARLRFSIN

[30] = biological target: cGMP-specific 3',5'-cyclic phosphodiesterase (Homo sapiens, UniProt O76074); assay: Inhibition of 6-His-tagged human recombinant PDE5A3 expressed in Sf9 cells by scintillation proximity assay
CYP2C19 = CYP2C19 (Homo sapiens, UniProt P33261); assay: Inhibition of CYP2C19 (unknown origin) at 5 uM; type: ADME
[31] = Oral bioavailability in Sprague-Dawley rat at 10 mg/kg; type: ADME, organism-based; settings: in vivo; in short: as §3
[32] = Solubility in pH 7.4 buffer; type: physicochemical
[33] = biological target: cGMP-inhibited 3',5'-cyclic phosphodiesterase 3B (Homo sapiens, UniProt Q13370); assay: Inhibition of human PDE3B by scintillation proximity assay
cGMP-inhibited 3',5'-cyclic phosphodiesterase 3B, sequence (Q13370 whole entry): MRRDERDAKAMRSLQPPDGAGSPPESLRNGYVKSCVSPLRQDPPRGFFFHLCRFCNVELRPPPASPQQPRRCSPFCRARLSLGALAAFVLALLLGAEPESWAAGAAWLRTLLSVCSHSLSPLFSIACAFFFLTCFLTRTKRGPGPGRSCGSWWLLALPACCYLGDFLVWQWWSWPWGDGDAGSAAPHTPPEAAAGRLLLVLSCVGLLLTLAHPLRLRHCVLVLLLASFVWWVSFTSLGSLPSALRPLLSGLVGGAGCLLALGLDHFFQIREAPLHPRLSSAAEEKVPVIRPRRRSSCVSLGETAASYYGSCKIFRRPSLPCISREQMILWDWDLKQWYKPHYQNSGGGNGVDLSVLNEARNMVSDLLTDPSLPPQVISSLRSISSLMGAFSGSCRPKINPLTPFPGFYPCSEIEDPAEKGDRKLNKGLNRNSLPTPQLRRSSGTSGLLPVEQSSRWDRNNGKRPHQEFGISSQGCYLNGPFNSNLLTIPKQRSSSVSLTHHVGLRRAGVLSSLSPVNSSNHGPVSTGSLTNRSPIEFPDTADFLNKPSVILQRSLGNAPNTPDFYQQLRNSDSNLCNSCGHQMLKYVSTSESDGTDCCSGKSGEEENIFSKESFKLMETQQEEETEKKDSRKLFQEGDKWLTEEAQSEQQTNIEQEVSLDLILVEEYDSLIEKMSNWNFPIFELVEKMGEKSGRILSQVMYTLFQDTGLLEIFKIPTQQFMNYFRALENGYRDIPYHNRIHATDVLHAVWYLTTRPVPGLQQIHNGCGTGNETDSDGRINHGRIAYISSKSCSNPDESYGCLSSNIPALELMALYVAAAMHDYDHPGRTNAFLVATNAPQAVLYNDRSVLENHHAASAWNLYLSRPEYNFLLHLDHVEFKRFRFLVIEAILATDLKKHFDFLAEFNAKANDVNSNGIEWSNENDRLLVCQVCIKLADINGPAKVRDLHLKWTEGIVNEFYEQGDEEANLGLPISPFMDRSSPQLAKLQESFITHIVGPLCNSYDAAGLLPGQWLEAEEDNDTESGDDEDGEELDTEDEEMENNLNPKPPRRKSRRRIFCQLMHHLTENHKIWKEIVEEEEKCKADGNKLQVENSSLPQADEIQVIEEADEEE

CYP2D6, sequence (P10635 whole entry): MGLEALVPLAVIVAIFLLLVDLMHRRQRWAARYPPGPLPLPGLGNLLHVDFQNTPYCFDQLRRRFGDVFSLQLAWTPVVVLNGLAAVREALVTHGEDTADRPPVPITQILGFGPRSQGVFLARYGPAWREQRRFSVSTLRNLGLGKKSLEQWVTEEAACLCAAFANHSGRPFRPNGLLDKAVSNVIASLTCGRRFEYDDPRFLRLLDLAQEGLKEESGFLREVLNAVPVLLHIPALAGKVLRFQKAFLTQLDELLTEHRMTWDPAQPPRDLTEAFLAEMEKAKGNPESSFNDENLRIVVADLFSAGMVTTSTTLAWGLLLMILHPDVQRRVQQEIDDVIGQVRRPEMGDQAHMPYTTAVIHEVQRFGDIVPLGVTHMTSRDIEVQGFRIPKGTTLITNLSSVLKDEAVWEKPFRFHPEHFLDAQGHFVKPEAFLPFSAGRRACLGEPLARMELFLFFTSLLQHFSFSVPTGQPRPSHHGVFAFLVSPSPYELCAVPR
Dual 3',5'-cyclic-AMP and -GMP phosphodiesterase 11A, sequence (Q9HCR9 whole entry): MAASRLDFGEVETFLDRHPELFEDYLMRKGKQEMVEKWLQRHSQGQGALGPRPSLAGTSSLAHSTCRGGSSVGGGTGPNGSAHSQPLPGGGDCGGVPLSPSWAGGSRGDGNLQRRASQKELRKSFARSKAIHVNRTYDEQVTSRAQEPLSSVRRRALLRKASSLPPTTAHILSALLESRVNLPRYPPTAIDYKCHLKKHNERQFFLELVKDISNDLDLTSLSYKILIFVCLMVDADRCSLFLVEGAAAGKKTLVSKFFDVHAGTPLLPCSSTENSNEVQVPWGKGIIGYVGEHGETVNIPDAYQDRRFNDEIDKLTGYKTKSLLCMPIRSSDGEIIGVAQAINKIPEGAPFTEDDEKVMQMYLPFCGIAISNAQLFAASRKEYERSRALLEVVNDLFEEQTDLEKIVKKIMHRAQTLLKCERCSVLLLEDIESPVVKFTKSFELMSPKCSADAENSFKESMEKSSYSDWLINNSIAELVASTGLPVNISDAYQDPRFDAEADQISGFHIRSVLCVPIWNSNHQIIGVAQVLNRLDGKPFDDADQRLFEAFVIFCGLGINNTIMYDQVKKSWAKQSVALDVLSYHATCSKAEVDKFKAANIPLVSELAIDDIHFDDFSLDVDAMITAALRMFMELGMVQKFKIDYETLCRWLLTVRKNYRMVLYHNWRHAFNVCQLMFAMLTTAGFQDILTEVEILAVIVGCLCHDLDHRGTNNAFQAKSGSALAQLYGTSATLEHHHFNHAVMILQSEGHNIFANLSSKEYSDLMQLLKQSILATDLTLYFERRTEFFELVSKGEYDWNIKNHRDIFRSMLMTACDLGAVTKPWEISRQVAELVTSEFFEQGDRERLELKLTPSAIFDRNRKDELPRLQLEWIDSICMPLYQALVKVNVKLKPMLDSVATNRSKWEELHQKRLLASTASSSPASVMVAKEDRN
3',5'-cyclic-AMP phosphodiesterase 4D, sequence (Q08499 whole entry): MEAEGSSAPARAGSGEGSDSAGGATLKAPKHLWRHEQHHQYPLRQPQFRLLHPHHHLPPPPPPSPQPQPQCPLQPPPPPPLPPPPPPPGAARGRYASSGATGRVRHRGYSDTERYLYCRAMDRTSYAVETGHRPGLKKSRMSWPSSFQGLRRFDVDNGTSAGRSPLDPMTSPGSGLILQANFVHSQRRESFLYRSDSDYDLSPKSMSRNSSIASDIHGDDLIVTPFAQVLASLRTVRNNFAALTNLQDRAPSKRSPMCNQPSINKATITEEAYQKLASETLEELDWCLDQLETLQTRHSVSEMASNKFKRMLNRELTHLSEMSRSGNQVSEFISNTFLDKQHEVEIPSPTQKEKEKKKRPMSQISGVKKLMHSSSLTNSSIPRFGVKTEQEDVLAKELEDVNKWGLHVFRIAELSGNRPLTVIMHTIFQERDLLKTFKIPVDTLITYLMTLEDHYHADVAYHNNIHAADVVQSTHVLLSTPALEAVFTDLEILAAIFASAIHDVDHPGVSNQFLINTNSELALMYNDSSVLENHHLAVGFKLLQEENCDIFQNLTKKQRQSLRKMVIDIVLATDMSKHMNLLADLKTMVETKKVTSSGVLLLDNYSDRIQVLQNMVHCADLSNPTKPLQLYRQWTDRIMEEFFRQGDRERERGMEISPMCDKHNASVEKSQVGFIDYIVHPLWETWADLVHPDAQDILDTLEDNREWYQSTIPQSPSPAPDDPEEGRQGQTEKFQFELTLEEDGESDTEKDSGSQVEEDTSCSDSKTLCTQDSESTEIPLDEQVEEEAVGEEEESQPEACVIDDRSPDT
CYP2C9, sequence (P11712 whole entry): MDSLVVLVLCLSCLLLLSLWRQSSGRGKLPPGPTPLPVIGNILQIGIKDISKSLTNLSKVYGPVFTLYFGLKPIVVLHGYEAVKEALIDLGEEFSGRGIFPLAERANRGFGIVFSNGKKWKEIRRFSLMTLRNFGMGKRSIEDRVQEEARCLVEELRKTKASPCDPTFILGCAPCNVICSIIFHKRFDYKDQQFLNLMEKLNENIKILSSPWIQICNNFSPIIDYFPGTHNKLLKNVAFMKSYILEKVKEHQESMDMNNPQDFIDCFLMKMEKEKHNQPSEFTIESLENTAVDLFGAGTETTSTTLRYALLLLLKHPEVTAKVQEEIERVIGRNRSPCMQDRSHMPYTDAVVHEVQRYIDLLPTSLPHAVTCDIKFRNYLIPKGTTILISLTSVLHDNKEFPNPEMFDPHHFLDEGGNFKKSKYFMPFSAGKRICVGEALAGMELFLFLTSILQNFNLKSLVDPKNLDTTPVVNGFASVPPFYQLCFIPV
CYP2C19, sequence (P33261 whole entry): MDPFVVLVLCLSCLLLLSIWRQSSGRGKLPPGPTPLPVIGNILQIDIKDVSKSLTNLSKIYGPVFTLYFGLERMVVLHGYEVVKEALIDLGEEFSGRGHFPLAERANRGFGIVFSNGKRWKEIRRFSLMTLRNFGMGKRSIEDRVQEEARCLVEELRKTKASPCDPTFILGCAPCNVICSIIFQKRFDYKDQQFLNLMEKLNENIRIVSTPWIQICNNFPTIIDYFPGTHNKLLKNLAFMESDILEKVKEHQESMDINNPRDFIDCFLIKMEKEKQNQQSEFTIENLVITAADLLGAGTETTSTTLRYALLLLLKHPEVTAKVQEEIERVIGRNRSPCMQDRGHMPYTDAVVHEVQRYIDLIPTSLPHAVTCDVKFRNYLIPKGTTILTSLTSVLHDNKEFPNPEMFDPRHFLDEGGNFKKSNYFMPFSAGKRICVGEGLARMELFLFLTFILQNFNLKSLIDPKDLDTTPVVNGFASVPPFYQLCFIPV
CYP3A4, sequence (P08684 whole entry): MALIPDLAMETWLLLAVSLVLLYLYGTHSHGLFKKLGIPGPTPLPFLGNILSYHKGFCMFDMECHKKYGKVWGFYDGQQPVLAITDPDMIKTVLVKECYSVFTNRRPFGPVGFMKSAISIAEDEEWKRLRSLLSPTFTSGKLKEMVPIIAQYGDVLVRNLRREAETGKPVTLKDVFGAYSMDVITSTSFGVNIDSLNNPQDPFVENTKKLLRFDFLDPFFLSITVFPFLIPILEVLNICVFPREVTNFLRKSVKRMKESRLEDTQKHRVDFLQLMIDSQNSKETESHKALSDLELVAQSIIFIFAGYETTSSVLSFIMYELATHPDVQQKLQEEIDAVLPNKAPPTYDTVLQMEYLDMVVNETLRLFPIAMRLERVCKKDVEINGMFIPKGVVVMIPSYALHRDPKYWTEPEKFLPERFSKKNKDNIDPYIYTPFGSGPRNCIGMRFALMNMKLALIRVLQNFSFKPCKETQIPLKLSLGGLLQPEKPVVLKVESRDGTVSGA

Structure (SMILES): Cc1nc2ccncc2n2c(-c3cc(N4CCOCC4)ccc3Cl)nnc12
- metabolised at 0.25 h, 1 µM [1]: 53%
- IC50 [2]: > 10 µM
- metabolised at 0.25 h, 1 µM [3]: 14%

Structure (SMILES): Cc1nc2ccncc2n2c(-c3cc(COCC(F)(F)F)ccc3Cl)nnc12
- metabolised at 0.25 h, 1 µM [1]: 77%
- Kp at 1 h [4]: 1.1
- concentration at 1 h [5]: 370 ng/g
- Activity (Rattus norvegicus [7]): inactive
- ED50 (Rattus norvegicus [8]): 3.6 mg/kg
- metabolised at 0.25 h, 1 µM [3]: 12%
- fraction unbound at 5 h [6]: 0.1

Structure (SMILES): Cc1nc2ccncc2n2c(-c3ccccc3Cl)nnc12
- IC50 [9]: > 10 µM
- half-life [10]: 0.47 h
- AUC(0-inf) [11]: 4230 ng·h/mL
- Tmax [12]: 1.17 h
- metabolised at 0.25 h, 1 µM [1]: 13%
- inhibition at 5 µM (CYP2D6): < 50%
- pKa [13]: 2.7
- solubility kinetic at 4 h [14]: > 1000 µM
- Kp at 1 h [4]: 0.65
- pKa [15]: 2.7
- solubility [16]: 4000 µg/mL (≈ 13.5 mM)
- Activity (Salmonella typhimurium): Non-toxic
- Vd [17]: 1.02 L/kg
- IC50 [18]: 5.89 µM
- clearance [19]: 38.7 mL/min/kg
- concentration at 1 h [5]: 2730 ng/g
- Cmax [20]: 997 ng/mL
- half-life [21]: 2.36 h
- IC50 [22]: > 10 µM
- Vd [23]: 1.61 L/kg
- inhibition at 5 µM (CYP3A4): < 50%
- IC50 [24]: 6.92 µM
- IC50 [25]: > 10 µM
- C0 [26]: 3020 ng/mL
- solubility [27]: 4000 µg/mL (≈ 13.5 mM)
- inhibition at 5 µM (CYP2C9): < 50%
- AUC(0-inf) [28]: 1040 ng·h/mL
- ED50 (Rattus norvegicus [29]): 21 mg/kg
- IC50 (Phosphodiesterase 6): > 10 µM
- inhibition at 5 µM (CYP1A2): < 50%
- metabolised at 0.25 h, 1 µM [3]: 7%
- IC50 [30]: > 10 µM
- fraction unbound at 5 h [6]: > 0.3
- inhibition at 5 µM (CYP2C19): < 50%
- bioavailability [31]: 100%
- solubility [32]: > 1000 µM
- IC50 [33]: > 10 µM

Continued, values first:

- metabolised at 0.25 h, 1 µM [1]: 98%
- Kp at 1 h [4]: 0.69
- concentration at 1 h [5]: 807 ng/g
- metabolised at 0.25 h, 1 µM [3]: 34%
- fraction unbound at 5 h [6]: 0.026
Structure (SMILES): CCCCOc1ccc(Cl)c(-c2nnc3c(C)nc4ccncc4n23)c1

- metabolised at 0.25 h, 1 µM [1]: 98%
- IC50 [2]: 6.03 µM
- metabolised at 0.25 h, 1 µM [3]: 57%
Structure (SMILES): Cc1nc2ccncc2n2c(-c3cc(COC(C)C)ccc3Cl)nnc12
